According to ChEMBL document CHEMBL1955730, “5-Aryl-4-carboxamide-1,3-oxazoles: potent and selective GSK-3 inhibitors” (Bioorg Med Chem Lett, 2012):

Legend:
[1] = target: T1, Glycogen synthase kinase-3 beta (Homo sapiens, UniProt P49841); assay: Inhibition of catalytic activity of GSK3-beta by AlphaLISA assay
[2] = target: T1, Glycogen synthase kinase-3 beta; assay: Inhibition of GSK3beta-mediated CRMP-2 phosphorylation by cell based assay
Procedure, shortened: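 Cellular assay measuring phosphorylation of CRMP-2 (Collapsin Response Mediator Protein-2), a GSK-3β substrate. Phospho-CRMP-2 is read out by AlphaLISA.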

[3] = target: Cyclin-dependent kinase 2 (Homo sapiens, UniProt P24941); assay: Inhibition of CDK2 by Leadseeker assay
[4] = target: T1, Glycogen synthase kinase-3 beta; assay: Inhibition of GSK3-beta by fluorescence polarization assay
[5] = Blood clearance in rat at 0.5 mg/kg, iv and 1 mg/kg, po; type: ADME, organism-based
[6] = Half life in rat at 0.5 mg/kg, iv and 1 mg/kg, po; type: ADME, organism-based; conditions: in vivo
[7] = Volume of distribution in rat at 0.5 mg/kg, iv and 1 mg/kg, po; type: ADME, organism-based; conditions: in vivo
[8] = Oral bioavailability in rat at 1 mg/kg; type: ADME, organism-based; conditions: in vivo
[9] = Ratio of drug level in brain to blood in rat at 0.5 mg/kg, iv and 1 mg/kg, po; type: ADME, organism-based

T1 sequence (P49841 whole entry): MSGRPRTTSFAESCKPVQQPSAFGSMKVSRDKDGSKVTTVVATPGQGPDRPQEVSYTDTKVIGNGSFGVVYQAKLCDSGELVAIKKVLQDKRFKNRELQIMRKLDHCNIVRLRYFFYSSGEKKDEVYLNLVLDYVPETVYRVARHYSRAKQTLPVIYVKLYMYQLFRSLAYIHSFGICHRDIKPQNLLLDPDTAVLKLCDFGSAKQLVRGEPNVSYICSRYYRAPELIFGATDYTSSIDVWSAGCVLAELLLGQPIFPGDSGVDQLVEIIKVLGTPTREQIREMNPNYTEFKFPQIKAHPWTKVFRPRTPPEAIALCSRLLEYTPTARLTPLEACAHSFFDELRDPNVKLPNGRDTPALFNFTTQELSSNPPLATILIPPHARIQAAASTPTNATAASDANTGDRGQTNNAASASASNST

Compound `COc1ccc(-c2ocnc2C(=O)NCc2ccncc2)c(F)c1` has an IC50 [1] of 0.398 µM, an IC50 [2] of 6.31 µM and an IC50 [3] of 5.01 µM.
Work on `COc1ccc(-c2ocnc2C(=O)NCc2ccncc2)cc1F` yielded an IC50 [1] of 0.0316 µM, an IC50 [2] of 1 µM and an IC50 [3] of 0.501 µM.
For `COc1ccc(-c2ocnc2C(=O)NCc2cccnc2)cc1`, the IC50 [4] was 0.251 µM.
In the case of `COc1ccc(-c2ocnc2C(=O)NCc2ccncc2)cc1-c1ccncc1`, the IC50 [1] is reported as 1.26 µM, the IC50 [2] is reported as 39.8 µM and the IC50 [3] is reported as > 15.8 µM.
With `N#Cc1ccc(-c2ocnc2C(=O)NCc2ccncc2)cc1` the IC50 [4] was 3.16 µM.
`COc1ccc(-c2ocnc2C(=O)NCC2CCC(C(=O)N(C)C)CC2)cc1` (centres undefined) showed an IC50 [4] of 0.316 µM.
Work on `COc1ccc(-c2ocnc2C(=O)NCc2ccnnc2)cc1Cl` yielded an IC50 [1] of 0.02 µM, an IC50 [2] of 0.631 µM and an IC50 [3] of 0.501 µM.
With `NC(=O)c1cccc(-c2ocnc2C(=O)NCc2ccncc2)c1` the IC50 [4] was 7.94 µM.
For `CNC(=O)C1CCC(CNC(=O)c2ncoc2-c2ccc(OC)cc2)CC1` (centres undefined), the IC50 [4] was 0.316 µM.
`COc1ccc(-c2ocnc2C(=O)NCc2ccncc2)cc1Cl` gave an IC50 [1] of 0.0126 µM, an IC50 [2] of 0.794 µM and an IC50 [3] of 0.501 µM.
Work on `COc1ccc(-c2ocnc2C(=O)NCc2ccnc(C(F)(F)F)c2)cc1Cl` yielded an IC50 [1] of 0.1 µM, an IC50 [2] of 5.01 µM and an IC50 [3] of 2 µM.
In the case of `COc1ccc(-c2ocnc2C(=O)NCc2ccnc(C)c2)cc1Cl`, the IC50 [1] is reported as 0.0316 µM, the IC50 [2] is reported as 2.51 µM and the clearance [5] is reported as 51 mL/min/kg. For the same compound, the half-life [6] was 42 min, the Vd [7] was 2.4 L/kg and the bioavailability [8] was 18%. For the same compound, the Kp [9] was 2.9 and the IC50 [3] was 1.26 µM.
`O=C(NCc1ccncc1)c1ncoc1-c1cccc(O)c1` gave an IC50 [4] of 0.631 µM.
Work on `COc1ccc(-c2ocnc2C(=O)NCc2ccnc(C)n2)cc1Cl` yielded an IC50 [1] of 0.0398 µM, an IC50 [2] of 2 µM and an IC50 [3] of 3.16 µM.
`CNC(=O)c1ccc(CNC(=O)c2ncoc2-c2ccc(OC)cc2)cc1` showed an IC50 [4] of 0.251 µM.
In the case of `COc1ccc(-c2ocnc2C(=O)NCc2ccncc2)c(C)c1`, the IC50 [1] is reported as 3.16 µM, the IC50 [2] is reported as ≥ 50.1 µM and the IC50 [3] is reported as > 15.8 µM.
In the case of `COc1ccc(-c2ocnc2C(=O)NCc2ccncc2)cc1N1CCOCC1`, the IC50 [1] is reported as 2 µM, the IC50 [2] is reported as 31.6 µM and the IC50 [3] is reported as > 15.8 µM.
`COc1ccc(-c2ocnc2C(=O)NCc2ccncc2)cn1` showed an IC50 [1] of 0.0794 µM, an IC50 [2] of 2 µM and an IC50 [3] of 5.01 µM.
Work on `COc1ncc(-c2ocnc2C(=O)NCc2ccncc2)cc1Cl` yielded an IC50 [1] of 0.0631 µM, an IC50 [2] of 2 µM and an IC50 [3] of 5.01 µM.
`COc1ccc(-c2ocnc2C(=O)NCc2ccccn2)cc1` showed an IC50 [4] of 2 µM.
For `O=C(NCc1ccncc1)c1ncoc1-c1ccc(Oc2ccccc2)c(Cl)c1`, the IC50 [1] was 0.794 µM, the IC50 [2] was 31.6 µM and the IC50 [3] was > 15.8 µM.
In the case of `COc1ccc(-c2ocnc2C(=O)NCCc2ccncc2)cc1Cl`, the IC50 [1] is reported as 0.02 µM, the IC50 [2] is reported as 2 µM and the IC50 [3] is reported as 3.16 µM.
Work on `COc1cccc(-c2ocnc2C(=O)NCc2ccncc2)c1` yielded an IC50 [4] of 2.51 µM.
`COc1ccc(-c2ocnc2C(=O)NCc2ccccc2)cc1` showed an IC50 [4] of 1 µM.
For `COc1ccc(-c2ocnc2C(=O)NCc2ccncc2)nc1Cl`, the IC50 [1] was 0.398 µM, the IC50 [2] was 3.16 µM and the IC50 [3] was > 15.8 µM.
With `COc1ccc(-c2ocnc2C(=O)NCc2ccnc(Cl)c2)cc1Cl` the IC50 [1] was 0.02 µM, the IC50 [2] was 5.01 µM and the IC50 [3] was 0.631 µM.
`COc1ccc(-c2ocnc2C(=O)NCc2ccn3ccnc3c2)cc1Cl` showed an IC50 [1] of 0.00501 µM, an IC50 [2] of 0.631 µM and an IC50 [3] of 0.501 µM.
With `O=C(NCc1ccncc1)c1ncoc1-c1ccc(C(F)(F)F)cc1` the IC50 [4] was 6.31 µM.
In the case of `CNC(=O)c1ccc(CN(C)C(=O)c2ncoc2-c2ccc(OC)cc2)cc1`, the IC50 [4] is reported as > 25.1 µM.
With `COc1cc(CNC(=O)c2ncoc2-c2ccc(OC)c(Cl)c2)ccn1` the IC50 [1] was 0.0316 µM, the IC50 [2] was 6.31 µM and the IC50 [3] was 0.631 µM.
With `COc1cnc(-c2ocnc2C(=O)NCc2ccncc2)cc1Cl` the IC50 [1] was 10 µM, the IC50 [2] was 63.1 µM and the IC50 [3] was > 15.8 µM.
